Test results reported in ChEMBL document CHEMBL1154625, “New insights into the SAR and binding modes of bis(hydroxyphenyl)thiophenes and -benzenes: influence of additional substituents on 17beta-hydroxysteroid dehydrogenase type 1 (17beta-HSD1) inhibitory activity and selectivity” (J Med Chem, 2009).
Active and inactive are the calls of the source. The rule behind the calls is not given here.

What was measured:
[1] = target: T1, 17-beta-hydroxysteroid dehydrogenase type 1 (Homo sapiens, UniProt P14061)
T1 sequence (P14061 whole entry): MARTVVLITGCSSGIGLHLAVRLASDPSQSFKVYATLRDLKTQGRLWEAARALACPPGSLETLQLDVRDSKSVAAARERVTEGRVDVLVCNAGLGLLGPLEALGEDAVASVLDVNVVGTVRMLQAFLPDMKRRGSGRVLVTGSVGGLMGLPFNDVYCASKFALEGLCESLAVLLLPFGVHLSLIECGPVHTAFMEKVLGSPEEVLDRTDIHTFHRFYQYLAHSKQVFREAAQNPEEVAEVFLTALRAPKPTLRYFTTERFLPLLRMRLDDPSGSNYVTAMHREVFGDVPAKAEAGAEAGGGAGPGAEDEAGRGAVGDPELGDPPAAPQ

[2] = target: T2, 17-beta-hydroxysteroid dehydrogenase type 2 (Homo sapiens, UniProt P37059); test: Inhibition of human placental 17betaHSD2 by radiodetection assay
T2 sequence (P37059 whole entry): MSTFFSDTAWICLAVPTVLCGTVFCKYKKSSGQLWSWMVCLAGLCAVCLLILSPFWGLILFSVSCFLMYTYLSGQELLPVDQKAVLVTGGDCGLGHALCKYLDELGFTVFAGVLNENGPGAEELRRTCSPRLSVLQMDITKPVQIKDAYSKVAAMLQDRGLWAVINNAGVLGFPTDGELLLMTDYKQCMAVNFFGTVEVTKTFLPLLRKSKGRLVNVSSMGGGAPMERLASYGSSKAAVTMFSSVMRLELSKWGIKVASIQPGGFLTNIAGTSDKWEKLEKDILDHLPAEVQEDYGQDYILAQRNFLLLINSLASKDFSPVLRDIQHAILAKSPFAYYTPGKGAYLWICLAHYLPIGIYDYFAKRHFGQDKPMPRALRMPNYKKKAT
Procedure, shortened: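 Microsomal fraction from fresh human placenta (pellet after homogenisation and centrifugation). Incubated 20 min at 37 °C with NAD+ 1500 μM and unlabeled E2 plus [2,4,6,7-3H]E2 (500 nM final) in phosphate buffer 50 mM with 20% glycerol and 1 mM EDTA, 1% DMSO. Stopped with HgCl2 and ether-extracted. Substrate and product separated by HPLC with radiodetection. Mean of three determinations.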

[3] = Cmax in Wistar rat at 10 mg/kg, po; format: ADME, organism-based; set-up: dose 10 mg/kg, route oral; conditions: in vivo
Procedure, shortened: (§1)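 Male Wistar rats (300-330 g), jugular-vein cannulated under ketamine/xylazine anaesthesia, sampled while freely moving. Oral cassette dosing by feeding needle to four rats at 10 mg/kg in labrasol/water (1:1), 5 mL/kg. Blood taken at 0, 1, 2, 3, 4, 6, 8, 10 and 24 h postdose; plasma frozen at -20 °C and quantified by HPLC-MS/MS.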

[4] = test system: Rattus norvegicus; test: AUC (0 to infinity) in Wistar rat at 10 mg/kg, po; format: ADME, organism-based, Plasma; set-up: time infinity, dose 10 mg/kg, route oral; conditions: in vivo
Procedure, shortened: as §1

[5] = Tmax in Wistar rat at 10 mg/kg, po; format: ADME, organism-based; set-up: dose 10 mg/kg, route oral; conditions: in vivo
Procedure, shortened: as §1

[6] = target: Cytochrome P450 3A4 (Homo sapiens, UniProt P08684); test: Inhibition of human hepatic CYP3A4; format: ADME
Procedure, shortened: (§2)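 Tested with commercial P450 inhibition kits, used following the manufacturer's instructions. Values reported as IC50.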

[7] = test system: T47D; test: […] in human T47D cells assessed as inhibition of E2 formation in presence of E1
[8] = target: Cytochrome P450 2D6 (Homo sapiens, UniProt P10635); test: Inhibition of human hepatic CYP2D6; format: ADME
Procedure, shortened: as §2

[9] = Terminal half life in Wistar rat at 10 mg/kg, po; format: ADME, organism-based; set-up: dose 10 mg/kg, route oral; conditions: in vivo, read-out: beta t1/2 (converted)
Procedure, shortened: as §1

[10] = target: Cytochrome P450 2C19 (Homo sapiens, UniProt P33261); test: Inhibition of human hepatic CYP2C19; format: ADME
Procedure, shortened: as §2

[11] = target: T3, Estrogen receptor (Homo sapiens) (UniProt P03372); test: Agonist activity at ER in human T47D cells assessed as stimulation of cell proliferation; format: functional, cell-based
T3 sequence (whole entry): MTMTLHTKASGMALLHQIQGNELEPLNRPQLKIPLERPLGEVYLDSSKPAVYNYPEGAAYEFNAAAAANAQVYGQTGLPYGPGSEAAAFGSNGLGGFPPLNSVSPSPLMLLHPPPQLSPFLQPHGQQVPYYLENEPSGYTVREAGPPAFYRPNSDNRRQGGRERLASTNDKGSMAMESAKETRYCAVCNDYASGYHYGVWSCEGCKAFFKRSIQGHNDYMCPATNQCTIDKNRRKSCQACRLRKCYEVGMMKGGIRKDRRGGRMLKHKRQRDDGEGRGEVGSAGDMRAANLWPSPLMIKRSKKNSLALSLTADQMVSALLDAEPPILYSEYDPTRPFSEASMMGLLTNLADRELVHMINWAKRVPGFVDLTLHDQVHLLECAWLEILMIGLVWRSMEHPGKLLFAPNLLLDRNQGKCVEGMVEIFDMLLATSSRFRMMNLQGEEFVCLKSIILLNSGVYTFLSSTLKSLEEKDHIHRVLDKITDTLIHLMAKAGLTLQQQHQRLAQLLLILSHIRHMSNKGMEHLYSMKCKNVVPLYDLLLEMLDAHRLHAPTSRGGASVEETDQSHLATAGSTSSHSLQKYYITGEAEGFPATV
Procedure, shortened: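 T-47D cells grown 48 h in phenol red-free RPMI 1640 with 5% DCC-FCS, insulin and supplements, then exposed to test compound at 100 nM final (1% ethanol) for 8 days. Medium and additive renewed every 2-3 days. E2 0.1 nM served as positive control, ethanol as negative. Viability read by MTT at 590 nm. Stimulation was expressed relative to E2-induced proliferation, mean of ≥3 independent experiments.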

Cytochrome P450 3A4, sequence (P08684 whole entry): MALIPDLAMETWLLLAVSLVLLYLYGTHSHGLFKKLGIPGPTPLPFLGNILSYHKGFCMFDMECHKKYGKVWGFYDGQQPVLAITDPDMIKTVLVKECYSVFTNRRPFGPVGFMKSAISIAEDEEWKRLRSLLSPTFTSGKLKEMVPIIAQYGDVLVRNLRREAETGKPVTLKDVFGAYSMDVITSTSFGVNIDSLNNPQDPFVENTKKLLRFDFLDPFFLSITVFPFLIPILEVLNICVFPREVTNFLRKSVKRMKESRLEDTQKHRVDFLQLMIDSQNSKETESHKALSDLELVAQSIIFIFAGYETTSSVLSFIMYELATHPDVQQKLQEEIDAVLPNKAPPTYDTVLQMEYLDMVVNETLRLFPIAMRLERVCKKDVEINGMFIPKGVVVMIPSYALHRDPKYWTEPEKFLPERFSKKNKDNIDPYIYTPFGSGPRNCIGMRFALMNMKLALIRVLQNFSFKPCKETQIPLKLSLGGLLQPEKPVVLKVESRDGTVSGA
Cytochrome P450 2C19, sequence (P33261 whole entry): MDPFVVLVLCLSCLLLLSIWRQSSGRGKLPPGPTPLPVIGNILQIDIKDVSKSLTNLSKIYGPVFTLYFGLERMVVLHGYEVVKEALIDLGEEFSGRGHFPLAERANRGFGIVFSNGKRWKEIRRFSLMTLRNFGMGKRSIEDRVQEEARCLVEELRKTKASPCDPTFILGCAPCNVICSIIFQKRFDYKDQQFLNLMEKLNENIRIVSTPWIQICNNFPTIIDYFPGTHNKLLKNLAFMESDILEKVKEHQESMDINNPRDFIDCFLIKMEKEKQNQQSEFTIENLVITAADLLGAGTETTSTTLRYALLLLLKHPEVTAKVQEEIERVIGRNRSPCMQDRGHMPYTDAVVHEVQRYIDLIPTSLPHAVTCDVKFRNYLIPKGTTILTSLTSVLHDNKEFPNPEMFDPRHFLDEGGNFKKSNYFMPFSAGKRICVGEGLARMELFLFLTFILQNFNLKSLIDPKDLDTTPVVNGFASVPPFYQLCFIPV
Cytochrome P450 2D6, sequence (P10635 whole entry): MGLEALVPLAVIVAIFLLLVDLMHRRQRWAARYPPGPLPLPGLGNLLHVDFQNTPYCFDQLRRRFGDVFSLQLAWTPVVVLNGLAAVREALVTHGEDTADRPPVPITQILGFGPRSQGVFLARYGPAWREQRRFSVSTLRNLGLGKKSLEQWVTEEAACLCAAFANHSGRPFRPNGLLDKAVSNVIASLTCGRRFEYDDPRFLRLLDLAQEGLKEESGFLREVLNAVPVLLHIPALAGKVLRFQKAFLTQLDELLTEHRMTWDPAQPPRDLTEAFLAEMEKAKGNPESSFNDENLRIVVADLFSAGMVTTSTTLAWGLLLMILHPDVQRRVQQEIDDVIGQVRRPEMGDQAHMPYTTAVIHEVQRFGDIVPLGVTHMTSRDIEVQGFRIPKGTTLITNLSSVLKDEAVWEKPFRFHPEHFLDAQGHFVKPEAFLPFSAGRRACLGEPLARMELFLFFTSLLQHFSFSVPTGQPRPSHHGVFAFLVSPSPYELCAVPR

SMILES	IC50 [1] [µM]	IC50 [2] [µM]	also measured
Oc1cccc(-c2ccc(-c3ccc(O)c(C(F)(F)F)c3)s2)c1	0.038	0.097	–
Oc1cccc(-c2ccc(-c3ccc(O)c(O)c3)s2)c1	0.402	–	–
Oc1cccc(-c2ccc(-c3ccc(O)c(F)c3)s2)c1	0.008	–	Cmax [3]: 1.39 µg/mL; AUC [4]: 19407 ng/mL; Tmax [5]: 8 h; IC50 [6]: 0.82 µM; IC50 [7]: 0.282 µM; IC50 [8]: > 1.5 µM; half-life [9]: 2.7 h; IC50 [10]: 1.5 µM
Cc1cc(-c2ccc(-c3cccc(O)c3)s2)ccc1O	0.046	–	Cmax [3]: 0.905 µg/mL; AUC [4]: 12275 ng/mL; Tmax [5]: 4 h; IC50 [6]: 0.5 µM; Activity [11]: inactive; IC50 [7]: 0.426 µM; IC50 [8]: > 1.5 µM; half-life [9]: 3.8 h; IC50 [10]: 0.94 µM
Cc1cc(-c2ccc(-c3cccc(O)c3)cc2)ccc1O	0.171	1.25	–
Cc1cc(-c2cnc(-c3cccc(O)c3)s2)ccc1O	0.143	–	–
Oc1cccc(-c2ccc(-c3ccc(O)c(-c4ccccc4)c3)s2)c1	> 5	–	–
O=C(CCc1cc(-c2ccc(-c3cccc(O)c3)s2)ccc1O)Nc1ccccc1	0.62	0.982	–
Oc1ccc(-c2ccc(-c3cc(O)cc(F)c3)s2)cc1	0.042	0.463	–
Oc1cccc(-c2ccc(-c3cc(F)c(O)c(F)c3)s2)c1	0.056	0.312	–
Oc1ccc(-c2cc(-c3cccc(O)c3)c(-c3cccc(O)c3)s2)cc1	> 1	–	–
Cc1cc(-c2cccc(O)c2)sc1-c1cccc(O)c1	0.567	0.856	–
Cc1cc(-c2csc(-c3cccc(O)c3)c2)ccc1O	0.064	–	IC50 [6]: > 1.5 µM; IC50 [7]: 0.362 µM; IC50 [8]: > 1.5 µM; IC50 [10]: 1.5 µM
CS(=O)(=O)NCc1cccc(-c2ccc(-c3cccc(O)c3)s2)c1	> 1	–	–
CS(=O)(=O)Nc1cccc(-c2ccc(-c3cccc(O)c3)s2)c1	–	1.57	–
Oc1cccc(-c2ccc(-c3ccc(O)c(F)c3)cc2)c1	0.123	0.872	–
Oc1cccc(-c2ccc(-c3ccc(F)cc3)s2)c1	–	3.65	–
Nc1ccc(-c2ccc(-c3cccc(O)c3)s2)cc1	> 5	–	–

SMILES	IC50 [1] [µM]	IC50 [2] [µM]	also measured
Oc1cccc(-c2ccc(-c3ccc(F)c(O)c3)cc2)c1	0.051	0.253	–
Oc1cccc(-c2cc(-c3ccccc3)c(-c3cccc(O)c3)s2)c1	0.493	–	–
Oc1cccc(-c2ccc(-c3ccc(S)cc3)s2)c1	> 5	–	–
Cc1ccc(S(=O)(=O)NCc2cccc(-c3ccc(-c4cccc(O)c4)s3)c2)cc1	0.35	0.276	–
N#Cc1ccc(-c2ccc(-c3cccc(O)c3)s2)cc1	> 1	–	–
Oc1cc(F)cc(-c2ccc(-c3ccc(O)c(F)c3)s2)c1	0.029	0.227	–
Oc1cccc(-c2ccc(-c3cccc(F)c3)s2)c1	–	1.82	–
Oc1cccc(-c2ccc(-c3ccc(F)c(F)c3)s2)c1	0.78	2.64	–
Oc1cccc(-c2cc(-c3cccc(O)c3)c(-c3cccc(O)c3)s2)c1	0.119	0.188	–
Oc1cccc(-c2cc(-c3ccc(O)c(F)c3)cs2)c1	0.064	0.51	–
CCOC(=O)/C=C/c1cc(-c2ccc(-c3cccc(O)c3)s2)ccc1O	0.13	0.502	–
O=C(/C=C/c1cc(-c2ccc(-c3cccc(O)c3)s2)ccc1O)Nc1ccccc1	0.427	0.468	–
Oc1ccc(-c2ccc(-c3ccc(O)c(O)c3)s2)cc1	> 5	–	–
Oc1ccc(-c2ccc(-c3ccc(F)c(O)c3)s2)cc1	0.113	0.183	–
Cc1ccc(-c2ccc(-c3ccc(O)cc3)s2)cc1O	> 5	–	–
Cc1cc(O)cc(-c2ccc(-c3ccc(O)cc3)s2)c1	0.629	2.58	–
Oc1cc(-c2ccc(-c3ccc(O)c(F)c3)s2)ccc1F	0.017	0.218	–
